The values that follow come from ChEMBL document CHEMBL1145328, “Synthesis, crystal structure, structure-activity relationships, and antiviral activity of a potent SARS coronavirus 3CL protease inhibitor” (J Med Chem, 2006).

Series [1] concerns MRC5. Put plainly: Cytotoxicity against MRC5 cells infected with human coronavirus 229E. It is filed as functional, cell-based.
The target of the next series is Replicase polyprotein 1a (Severe acute respiratory syndrome-related coronavirus, UniProt P0C6U8). The series is described as follows: Inhibition of SARS coronavirus 3CL protease. The gist of the method: (§1)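 SARS 3CLpro (75 nM) or 229E 3CLpro (75 nM), recombinant, expressed as GST fusion in E. coli BL21(DE3)pLysS and released with factor Xa. Enzyme preincubated with compound 20 min at 25 °C. Reaction in Tris-HCl pH 7.5, NaCl, EDTA, DTT and BSA, 30 min at 25 °C, stopped with TFA. Conversion measured by reverse-phase HPLC peak areas. Ki by Cheng–Prusoff.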

In series [2] the test system is MRC5. Put plainly: Antiviral activity against human coronavirus 229E in MRC5 cells assessed as reduction in viral load at 2.5 uM. Type of series: functional. The gist of the method:
(§2)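 HCoV 229E (ATCC VR-740) stocks were grown in MRC-5 cells. MRC-5 cells were preabsorbed with 40 pfu/well virus for 1 h, then unabsorbed virus was removed and serially diluted compound added. Supernatants were harvested and TCID50 titred on fresh MRC-5 cells. Titre is given as log TCID50/mL.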

For series [3], the system named is Plasma. Put plainly: Stability in human plasma. Type of series: ADME, cell-free. The procedure, abridged:
(§3)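 Human, mouse or rat plasma was prewarmed 5 min at 37 °C. Compound was added from a 100 µM stock in 1% DMSO to give 90% plasma. Samples were shaken at 37 °C for 0, 30 or 120 min, then quenched in acetonitrile with internal standard and centrifuged. Supernatant was diluted and analysed by LC/MS. Result is % of initial remaining.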

A further series has as its system Vero. Put plainly: Cytotoxicity against VeroE6 cells infected with SARS coronavirus. Type of series: functional, cell-based. The conditions noted are these: Chlorocebus sabaeus.
Series [4] is described as follows: Stability in rat plasma after 30 mins. Type of series: ADME, cell-free. The conditions noted are these: read-out: Stability. The procedure, abridged:
as §3

For series [5], the system named is SARS-CoV. Put plainly: Antiviral activity against SARS coronavirus in VeroE6 cells assessed as reduction in viral load at 5 uM. It is filed as functional, Severe acute respiratory syndrome-related coronavirus.
A short description of series [6]: Stability in mouse plasma after 120 mins. Conditions: read-out: Stability. Type of series: ADME. The gist of the method:
as §3

The test system of series [7] is MRC5. The series is described as follows: Antiviral activity against human coronavirus 229E in MRC5 cells assessed as reduction in viral load at 0.625 uM. It is filed as functional. The gist of the method:
as §2

For the next series, the system named is Human coronavirus 229E. The series is described as follows: Inhibition of human coronavirus 229E 3CL protease. Type of series: functional. The gist of the method:
as §1

Another series is filed under the species Mus musculus. The series is described as follows: Stability in mouse plasma. Type of series: ADME. The gist of the method:
as §3

For series [8], the system named is SARS-CoV. Put plainly: Antiviral activity against SARS coronavirus in VeroE6 cells assessed as reduction in viral load at 10 uM. It is filed as functional, Severe acute respiratory syndrome-related coronavirus.
In series [9] the test system is Plasma. Put plainly: Stability in rat plasma. It is filed as ADME, cell-free. The procedure, abridged:
as §3

Series [10] is described as follows: Stability in mouse plasma after 30 mins. It is filed as ADME. The conditions noted are these: read-out: Stability. The procedure, abridged: as §3
The subject of series [11] is MRC5. Put plainly: Protection of MRC5 cells infected with human coronavirus 229E at 1 uM. It is filed as functional, cell-based. The procedure, abridged: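 MRC-5 cells at 90% confluence were infected for 1 h with 10-fold serial dilutions of HCoV 229E stock. Unabsorbed virus was removed and cells overlaid with 0.3% agarose. Compound was present in the medium for 4 days. Cells were then fixed with 10% formalin and stained with 0.5% crystal violet to see plaques.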

Series [12] is described as follows: Stability in rat plasma after 120 mins. It is filed as ADME, cell-free. Conditions: read-out: Stability. The procedure, abridged:
as §3

Series [13] has as its system SARS-CoV. The series is described as follows: Antiviral activity against SARS coronavirus in VeroE6 cells assessed as reduction in viral load at 1.25 uM. Type of series: functional, Severe acute respiratory syndrome-related coronavirus.
Series [14] concerns MRC5. Put plainly: Antiviral activity against human coronavirus 229E in MRC5 cells assessed as reduction in viral load at 1.25 uM. It is filed as functional. The procedure, abridged:
as §2

For series [15], the system named is MRC5. Put plainly: Antiviral activity against human coronavirus 229E in MRC5 cells assessed as reduction in viral load at 5 uM. Type of series: functional. The procedure, abridged:
as §2

Series [16] deals with SARS-CoV. The series is described as follows: Antiviral activity against SARS coronavirus in VeroE6 cells assessed as reduction in viral load at 0.625 uM. Type of series: functional, Severe acute respiratory syndrome-related coronavirus.
Series [17] in a line: Stability in human plasma after 30 mins. Type of series: ADME, cell-free. The conditions noted are these: read-out: Stability. The gist of the method: as §3
For series [18], the system named is MRC5. The series is described as follows: Antiviral activity against human coronavirus 229E in MRC5 cells assessed as reduction in viral load. It is filed as functional. The gist of the method: as §2
Series [19] can be described thus: Stability in human plasma after 120 mins. Conditions: read-out: Stability. It is filed as ADME, cell-free. The procedure, abridged:
as §3

The test system of series [20] is SARS-CoV. Put plainly: Antiviral activity against SARS coronavirus in VeroE6 cells assessed as reduction in viral load at 2.5 uM. It is filed as functional, Severe acute respiratory syndrome-related coronavirus.
Series [21] deals with SARS-CoV. Put plainly: Antiviral activity against SARS coronavirus in VeroE6 cells assessed as reduction in viral load. Type of series: functional, Severe acute respiratory syndrome-related coronavirus.

Active and inactive are the calls of the source. No cut-off for these calls is given here. A value given as a limit tells only on which side of the number the result lay.

`CCOC(=O)/C=C/[C@H](C[C@@H]1CCNC1=O)NC(=O)[C@H](CC(C)C)NC(=O)[C@@H](NC(=O)OCc1ccccc1)C(C)OC(C)(C)C` (some centres undefined): the midpoint of inhibition in the series on MRC5 [1], the IC50, lay at 880 nM. The affinity at Replicase polyprotein 1a corresponds to a Ki of 58 nM.

Turning to `CC(OC(C)(C)C)[C@H](NC(=O)OCc1ccccc1)C(=O)N[C@@H](CC1CCCCC1)C(=O)N[C@H](C=O)C[C@@H]1CCNC1=O` (some centres undefined), the “log10 TCID50” value was 1.3 in the series on MRC5 [2]; 2 with SARS-CoV [5]; 3 in the series with MRC5 [7]; 2 in the series with SARS-CoV [8]; 6 in the series on SARS-CoV [13]; 1.3 with MRC5 [14]. Further, the “log10 TCID50” value with MRC5 [15] is on record as 1.3; with SARS-CoV [16] it was 6.4; with MRC5 [18] it was 6.51; in the series with SARS-CoV [20], 5; with SARS-CoV [21], 6.7. Besides, the Stability with Plasma [3], in the series listed under Mus musculus and in the series with Plasma [9] was 100% each time. The IC50 turned out to be 600 nM with Vero and 140 nM with MRC5 [1]. Further, the remaining at 0.5 h in series [4] was 70%; in series [10], 84%; in [17] it was 81%. For the same molecule, the remaining at 2 h in series [6] turned out to be 71%; in series [12], 73%; in series [19], 83%. Also, the inhibition constant Ki in the series with Human coronavirus 229E worked out at 68 nM; at Replicase polyprotein 1a, 53 nM. Besides, in the series with MRC5 [11], the result was Active.

Molecule `CCOC(=O)/C=C/[C@H](C[C@@H]1CCNC1=O)NC(=O)[C@H](Cc1ccccc1)NC(=O)[C@@H](NC(=O)OCc1ccccc1)C(C)C` registered an IC50 in the series with MRC5 [1] of 13200 nM. Moreover, the Ki at Replicase polyprotein 1a is 2260 nM.

As for `CCOC(=O)/C=C/[C@H](C[C@@H]1CCNC1=O)NC(=O)[C@H](Cc1ccc(F)cc1)NC(=O)[C@@H](NC(=O)c1cc(C)on1)C(C)C`, the Ki in the series with Human coronavirus 229E and on Replicase polyprotein 1a was over 10000 nM each time. Moreover, the IC50 with MRC5 [1] is over 20000 nM.

`CCOC(=O)/C=C/[C@H](C[C@@H]1CCNC1=O)NC(=O)[C@H](CC(C)C)NC(=O)[C@@H](NC(=O)OCc1ccccc1)C(C)C` yielded an IC50 in the series on MRC5 [1] of 9100 nM. Affinity on Replicase polyprotein 1a was put at a Ki of 660 nM.
